Experimental data from ChEMBL document CHEMBL2429855, “Efforts toward broadening the spectrum of arylomycin antibiotic activity” (Bioorg Med Chem Lett, 2013).
In brackets after ≈: the same amount, converted by molar mass.

Key:
[1] = system: Escherichia coli; test: Antibacterial activity against Escherichia coli MG1655 harboring lptD lepB (P84L) mutation assessed as growth inhibition after 22 hrs by broth microdilution method; assay type: functional; conditions: K-12 substr. MG1655, 22 h
In short: (§1)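 MIC by broth microdilution against wild-type S. epidermidis RP62A, MSSA 8325, MRSA USA300 and E. coli MG1655. Also tested: S. aureus 8325 and E. coli MG1655 mutants made sensitive by mutating the resistance-conferring SPase Pro residue, an lptD hyperpermeable E. coli (outer membrane permeable to large molecules), and an E. coli combining lptD with SPase sensitization.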

[2] = system: Escherichia coli; test: Antibacterial activity against Escherichia coli MG1655 harboring lptD mutation assessed as growth inhibition after 22 hrs by broth microdilution method; assay type: functional; conditions: K-12 substr. MG1655, 22 h; in short: as §1
[3] = system: Escherichia coli; test: Antibacterial activity against Escherichia coli MG1655 harboring lepB (P84L) mutation assessed as growth inhibition after 22 hrs by broth microdilution method; assay type: functional; conditions: K-12 substr. MG1655, 22 h; in short: as §1
[4] = system: Staphylococcus aureus; test: Antibacterial activity against Staphylococcus aureus 8325 harboring spsB (P29S) mutation assessed as growth inhibition after 22 hrs by broth microdilution method; assay type: functional; conditions: NCTC 8325, 22 h; in short: as §1
[5] = system: Escherichia coli; test: Antibacterial activity against wild type Escherichia coli MG1655 assessed as growth inhibition after 22 hrs by broth microdilution method; assay type: functional; conditions: K-12 substr. MG1655, 22 h; in short: as §1
[6] = system: Staphylococcus aureus; test: Antibacterial activity against wild type methicillin-resistant Staphylococcus aureus USA300 assessed as growth inhibition after 22 hrs by broth microdilution method; assay type: functional; conditions: USA300, 22 h; in short: as §1
[7] = system: Staphylococcus aureus; test: Antibacterial activity against wild type methicillin-sensitive Staphylococcus aureus 8325 assessed as growth inhibition after 22 hrs by broth microdilution method; assay type: functional; conditions: NCTC 8325, 22 h; in short: as §1
[8] = system: Staphylococcus epidermidis; test: Antibacterial activity against wild type Staphylococcus epidermidis RP62A assessed as growth inhibition after 22 hrs by broth microdilution method; assay type: functional; in short: as §1
[9] = biological target: T1, Signal peptidase IB (Staphylococcus aureus, UniProt P0A070); test: Binding affinity to Staphylococcus aureus type-1 signal peptidase using decanoyl-LSSPAYNO2A-ADKabzPD and decanyol-LTPTAYNO2A-ASKKabzDD as substrate by fluorescence assay
T1 sequence (P0A070 whole entry): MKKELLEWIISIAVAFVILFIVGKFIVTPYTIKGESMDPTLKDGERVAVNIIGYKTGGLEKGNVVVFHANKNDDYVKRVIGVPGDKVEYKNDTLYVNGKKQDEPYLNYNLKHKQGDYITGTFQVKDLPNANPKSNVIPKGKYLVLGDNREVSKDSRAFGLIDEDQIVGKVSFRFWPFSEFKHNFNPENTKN

[10] = biological target: Signal peptidase I (Escherichia coli K-12, UniProt P00803); test: Binding affinity to Escherichia coli type-1 signal peptidase lepB using decanoyl-LSSPAYNO2A-ADKabzPD and decanyol-LTPTAYNO2A-ASKKabzDD as substrate by fluorescence assay

| Compound | MIC [1] [µg/mL] | MIC [2] [µg/mL] | MIC [3] [µg/mL] | MIC [4] [µg/mL] | MIC [5] [µg/mL] | MIC [6] [µg/mL] | MIC [7] [µg/mL] | MIC [8] [µg/mL] | IC50 [9] [nM] | IC50 [10] [nM] |
| --- | --- | --- | --- | --- | --- | --- | --- | --- | --- | --- |
| CCCCCCCCCCCCCCCC(=O)N(C)[C@H](CO)C(=O)N[C@H](C)C(=O)NCC(=O)N(C)[C@@H]1C(=O)N[C@@H](C)C(=O)N[C@H](C(=O)O)Cc2ccc(O)c(c2)-c2cc1ccc2OCCO | 0.02 (≈ 0.0216 µM) | 16 (≈ 17.3 µM) | 1 (≈ 1.08 µM) | 8 (≈ 8.65 µM) | > 64 | > 64 | > 64 | 1 (≈ 1.08 µM) | 4220 | 75.7 |
| CCCCCCCCCCCCCCCC(=O)N(C)[C@H](CO)C(=O)N[C@H](C)C(=O)NCC(=O)N(C)[C@@H]1C(=O)N[C@@H](C)C(=O)N[C@H](CC(=O)NCC=O)Cc2ccc(O)c(c2)-c2cc1ccc2O | 2 (≈ 2.14 µM) | > 64 | > 64 | > 64 | > 64 | > 64 | > 64 | 32 (≈ 34.2 µM) | > 21400 | 1010 |
| CCCCCCCCCCCCCCCC(=O)N(C)[C@H](CO)C(=O)N[C@H](C)C(=O)NCC(=O)N(C)[C@@H]1C(=O)N[C@@H](C)C(=O)N[C@H](C(=O)O)Cc2ccc(O)c(c2)-c2cc1ccc2OP(=O)(O)O | 0.03 (≈ 0.0312 µM) | 32 (≈ 33.3 µM) | 1 (≈ 1.04 µM) | > 64 | > 64 | > 64 | > 64 | 0.3 (≈ 0.312 µM) | 1980 | 146 |
| CCCCCCCCCCCCCCCC(=O)N(C)[C@H](CO)C(=O)N[C@H](C)C(=O)NCC(=O)N(C)[C@@H]1C(=O)N[C@@H](C)C(=O)N[C@H](C(=O)NCC=O)Cc2ccc(O)c(c2)-c2cc1ccc2OP(=O)(OCc1ccccc1)OCc1ccccc1 | 0.3 (≈ 0.254 µM) | 64 (≈ 54.1 µM) | 16 (≈ 13.5 µM) | 32 (≈ 27.1 µM) | > 64 | > 64 | > 64 | 1 (≈ 0.846 µM) | 152 | 195 |
| CCCCCCCCCCCCCCCC(=O)N(C)[C@H](CO)C(=O)N[C@H](C)C(=O)NCC(=O)N(C)[C@@H]1C(=O)N[C@@H](C)C(=O)N[C@H](C(=O)O)Cc2ccc(O)c(c2)-c2cc1ccc2OCCN | 0.004 (≈ 0.00433 µM) | 4 (≈ 4.33 µM) | 0.5 (≈ 0.541 µM) | 4 (≈ 4.33 µM) | > 64 | 32 (≈ 34.6 µM) | > 64 | 0.1 (≈ 0.108 µM) | 3460 | 55.2 |
| CCCCCCCCCCCCCCCC(=O)N(C)[C@H](CO)C(=O)N[C@H](C)C(=O)NCC(=O)N(C)[C@@H]1C(=O)N[C@@H](C)C(=O)N[C@H](C(=O)NCC=O)Cc2ccc(O)c(c2)-c2cc1ccc2OCCN | 0.06 (≈ 0.0622 µM) | > 64 | 2 (≈ 2.07 µM) | 32 (≈ 33.2 µM) | > 64 | > 64 | > 64 | 1 (≈ 1.04 µM) | 332 | 87 |
| CCCCCCCCCCCCCCCC(=O)N(C)[C@H](CO)C(=O)N[C@H](C)C(=O)NCC(=O)N(C)[C@@H]1C(=O)N[C@@H](C)C(=O)N[C@H](C(=O)NCC=O)Cc2ccc(O)c(c2)-c2cc1ccc2OCCO | 0.03 (≈ 0.031 µM) | 16 (≈ 16.6 µM) | 2 (≈ 2.07 µM) | 8 (≈ 8.28 µM) | > 64 | 64 (≈ 66.2 µM) | > 64 | 2 (≈ 2.07 µM) | 63.1 | 9.31 |
| CCCCCCCCCCCCCCCC(=O)N(C)[C@H](CO)C(=O)N[C@H](C)C(=O)NCC(=O)N(C)[C@@H]1C(=O)N[C@@H](C)C(=O)N[C@H](C(=O)NCP(=O)(OCC)OCC)Cc2ccc(O)c(c2)-c2cc1ccc2O | 2 (≈ 1.94 µM) | > 64 | > 64 | > 64 | > 64 | > 64 | > 64 | 8 (≈ 7.77 µM) | > 19400 | > 19400 |
| CCCCCCCCCCCCCCCC(=O)N(C)[C@H](CO)C(=O)N[C@H](C)C(=O)NCC(=O)N(C)[C@@H]1C(=O)N[C@@H](C)C(=O)N[C@H](C(=O)NCP(=O)(Oc2ccccc2)Oc2ccccc2)Cc2ccc(O)c(c2)-c2cc1ccc2O | 8 (≈ 7.1 µM) | > 64 | > 64 | > 64 | > 64 | > 64 | > 64 | > 64 | > 17800 | > 17800 |
| CCCCCCCCCCCCCCCC(=O)N(C)[C@H](CO)C(=O)N[C@H](C)C(=O)NCC(=O)N(C)[C@@H]1C(=O)N[C@@H](C)C(=O)N[C@H](C(=O)NCC=O)Cc2ccc(O)c(c2)-c2cc1ccc2O | 0.06 (≈ 0.0651 µM) | > 64 | 4 (≈ 4.34 µM) | 8 (≈ 8.68 µM) | > 64 | 16 (≈ 17.4 µM) | > 64 | 2 (≈ 2.17 µM) | 53.1 | 16.3 |
| CCCCCCCCCCCCCCCC(=O)N(C)[C@H](CO)C(=O)N[C@H](C)C(=O)NCC(=O)N(C)[C@@H]1C(=O)N[C@@H](C)C(=O)N[C@H](C(=O)NCP(=O)(OC)OC)Cc2ccc(O)c(c2)-c2cc1ccc2O | 2 (≈ 2 µM) | > 64 | 64 (≈ 63.9 µM) | > 64 | > 64 | > 64 | > 64 | 8 (≈ 7.98 µM) | > 20000 | 20000 |
| CCCCCCCCCCCCCCCC(=O)N(C)[C@H](CO)C(=O)N[C@H](C)C(=O)NCC(=O)N(C)[C@@H]1C(=O)N[C@@H](C)C(=O)N[C@H](C(=O)NCP(=O)(O)O)Cc2ccc(O)c(c2)-c2cc1ccc2O | 0.1 (≈ 0.103 µM) | > 64 | 4 (≈ 4.11 µM) | > 64 | > 64 | 64 (≈ 65.7 µM) | > 64 | 8 (≈ 8.21 µM) | 16400 | 842 |
| CCCCCCCCCCCCCCCC(=O)N(C)[C@H](CO)C(=O)N[C@H](C)C(=O)NCC(=O)N(C)[C@@H]1C(=O)N[C@@H](C)C(=O)N[C@H](C(=O)O)Cc2ccc(O)c(c2)-c2cc1ccc2O [ARYLOMYCIN C16] | 0.02 (≈ 0.0227 µM) | 16 (≈ 18.2 µM) | 0.5 (≈ 0.567 µM) | 4 (≈ 4.54 µM) | > 64 | > 64 | > 64 | 0.25 (≈ 0.284 µM) | 1800 | 70 |
